This series in a line: Toxicity liver stage against HepG2, at 10uM. In kind it is cell-based. Further details: test concentration 10 uM, cell line HepG2-A16-CD81EGFP. Conditions: human, HepG2-A16-CD81EGFP cells; read-out: INHIBITION
The essentials: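 Uninfected HepG2-A16-CD81EGFP cells, 3 × 10^3 per well, 1536-well, plated on prespotted compound at 10 μM final, parasite-free screening media added to match infected plates; puromycin 10 μM positive, DMSO 0.5% negative; run in parallel with 48 h PbLuc assay at 37 °C, 5% CO2; viability by CellTiter-Glo luminescence, normalized to controls.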
For `COCc1cc(C[C@@H]2CC[C@H](O)[C@@H](CNCC(C)C)O2)no1`, the cytotoxicity at 10 µM amounted to 0.847%.
In the case of `CC(C)(C)n1ncc2c1NC(=O)CSC2c1ccsc1` (stereo unspecified) it was -2.34%; in that of `Cc1cc(C)nc(N2CCCC(C(=O)Nc3n[nH]c(C(C)C)n3)C2)n1` (stereo unspecified), 8.04%; in that of `CC(C)N1CCc2[nH]nc(C(=O)N3CCCC3C)c2C1` (stereo unspecified), -6.25%.
Turning to `CCOCC1CN(CCOCc2ccccc2)Cc2c1cnn2C` (stereo unspecified), the cytotoxicity at 10 µM was -132%.
For `CCc1ccc(NC(=O)N2C[C@H]3CC[C@@]4(N=C(C)N(C)C4=O)[C@H]3C2)cc1`, the cytotoxicity at 10 µM worked out at 11%.
Under `COCC1CN(C(=O)c2cccn2C)Cc2cnn(C)c21` (stereo unspecified) stands 7.43%; under `COc1cc(C(=O)NCC2CCCO2)nc2c(C)cc(F)cc12` (stereo unspecified), 1.79%.
Turning to `COC(=O)c1sccc1S(=O)(=O)NCC1(O)CCOc2ccccc21` (stereo unspecified), the cytotoxicity at 10 µM is -10.9%.
In the case of `CC(=O)N1CCn2c(COCc3csc(C)n3)cnc2C1C` (stereo unspecified) it was -12.5%.
For `O=C(O)c1cnc(N2CCCC2)nc1COc1ccccc1`, the cytotoxicity at 10 µM is 0.924%.
As to `CN(C)Cc1cc(C2CCCN(S(=O)(=O)c3cccc(Cl)c3)C2)nn1C` (stereo unspecified), the cytotoxicity at 10 µM was found to be 0.288%.
`CCn1cc(-c2nccnc2C2CCCN(C(C)=O)C2)cn1` (stereo unspecified): the cytotoxicity at 10 µM was -6.03%.
Under `c1cc(C2CCCN2CC2CC2)n[nH]1` (stereo unspecified) stands -1.75%; under `CNC(=O)c1cn[nH]c1C1CCN(Cc2sccc2C)C1` (stereo unspecified), -21.2%; under `c1cnc(-c2cnc(N3CCCCC3)nc2C2CCCO2)cn1` (stereo unspecified), -7.16%.
Under `O=C(NC1CC1)c1cc(C(F)(F)F)cc(C(F)(F)F)n1` stands 6%; under `CN(CCOc1ccc(F)cc1)S(=O)(=O)N1CCOCC1`, 7.71%; under `CCOc1nnc(CN2CCC(c3cc4ccccc4[nH]3)CC2)s1`, 20.6%.
In the case of `c1cnc(NCCCOC2CCOCC2)nc1` it was -2.96%; in that of `N#CC1(C(=O)N2CCOC(c3ccc(F)cc3)C2)CCCCC1` (stereo unspecified), 3.85%; in that of `COCC(=O)Nc1nnc2n(Cc3cccc(OC)c3)[nH]c(C)c1-2`, -11.7%.
Take `CNC(=O)Cc1noc(-c2cc3c(s2)CCCC3)n1`: the cytotoxicity at 10 µM is 0.403%.
For the compound `N#CCCCS(=O)(=O)NC1(c2cccc(Br)c2)CC1`, the cytotoxicity at 10 µM was 2.99%.
Under `CCCOc1cc(CNC(=O)Nc2ccc(C)cc2)ccn1` stands 2.99%.
Under `N#CC1COCCN1S(=O)(=O)c1ccc2c(c1)CCC2` (stereo unspecified) stands 4.53%.
As for `CCOc1ccc(CC(=O)N(CCC(=O)OC)CC2CCCO2)cc1` (stereo unspecified), the cytotoxicity at 10 µM is 5.04%.
Regarding `O=C(NCC1(c2ccc(F)cc2)CCCC1)N1CCOC(CO)C1` (stereo unspecified), the cytotoxicity at 10 µM is 0.323%.
Under `CN(C(=O)c1ccc(NC(=O)c2cc[nH]n2)cc1)C1CCCCC1` stands -2.98%.
Take `Cc1cc(NC(=O)N2CCCC(CO)C2)nn1-c1ccccc1Cl` (stereo unspecified): the cytotoxicity at 10 µM was 8.23%.
On to `O=c1[nH]nc(SCC2CCCO2)n1C1CC1` (stereo unspecified), for which the cytotoxicity at 10 µM turned out to be 0.0288%.
In the case of `O=C(NCC(c1cccs1)N1CCOCC1)c1ccc(F)cc1Cl` (stereo unspecified), the cytotoxicity at 10 µM is -2.27%.
In the case of `CC(C)c1ccc(CS(=O)(=O)CC(=O)NCc2ccccc2F)cc1`, the cytotoxicity at 10 µM worked out at 8.31%.
Under `Cc1cc(C)n(CC2CN(CC(=O)Nc3cccnc3)CCO2)n1` (stereo unspecified) stands -3.1%; under `O=C(c1csc(-c2ncccn2)n1)N1CCN(C2CCCC2)CC1`, 4.87%.
As for `Cc1cccc(S(=O)(=O)N2CSCC2C(=O)NCC2CC2)c1` (stereo unspecified), the cytotoxicity at 10 µM is -6.14%.
Under `CCS(=O)(=O)CC(C)NC(=O)N(C)Cc1cc(Cl)cn1C` (stereo unspecified) stands -1.04%; under `O=C(CNc1cc(F)ccc1OC(F)F)NCC(F)(F)F`, -2.79%.
Take `CC(C)CN1C(=O)C2(CCCC2)NC12CCSCC2`: the cytotoxicity at 10 µM is -135%.
On to `O=C(c1ccc[nH]1)N(Cc1ccc(O)cc1)CC1CC1`, for which the cytotoxicity at 10 µM came to 8.43%.
As for `COCCCNC(=O)Cn1nnc(-c2cc3ccccc3o2)n1`, the cytotoxicity at 10 µM was found to be 6.43%.
Under `Cc1c(NC(=O)NC2CCCC2)cccc1C(=O)N1CCSCC1` stands 11.8%; under `COCCN1CCN(c2ccc(CN(C)C)cn2)CC1`, -7.41%; under `O=C(c1ccccc1O)N1CCN(C(=O)C2CCC2)CC1`, 2.42%.
As for `c1ccc(CN2CCCC2)c(CNc2cncc3nnnn23)c1`, the cytotoxicity at 10 µM came to 0.351%.
Under `CC(=O)Nc1ccc(C(=O)N2CCSCC2c2ccc(C)o2)cc1` (stereo unspecified) stands 11.4%.
In the case of `CCCNC(=O)C1CCCN(Cc2ccc(-n3cncn3)c(C)c2)C1` (stereo unspecified) it was 8.28%.
Take `OC(CN1CCOCC1)c1cc(Cl)ccc1Cl` (stereo unspecified): the cytotoxicity at 10 µM is -1.57%.
For the compound `CC1CCCN1C1CCN(C(=O)c2cccc(-c3ccoc3)c2)CC1` (stereo unspecified), the cytotoxicity at 10 µM is -9.63%.
Take `Cc1nc(CC(C)C)sc1C(=O)N1CCC1`: the cytotoxicity at 10 µM came out at 15.8%.
On to `CS(=O)(=O)Cc1cccc(C(=O)NCC2Cc3ccccc3O2)c1` (stereo unspecified), for which the cytotoxicity at 10 µM is -16.5%.
Under `CC(=O)N1CC[C@H]2OCC[C@@H](C(=O)Nc3cccnc3C)[C@H]2C1` stands 0.0861%; under `Cn1nccc1C(=O)N1CCOC(Cc2ccc(F)cc2)C1` (stereo unspecified), 5.08%.
In the case of `CC(C)c1nc(CN(C)Cc2ccc(O)c(C(=O)O)c2)cs1` it was -4.24%.
Regarding `CCC(C)NC(=O)c1coc(COc2cccc(F)c2)n1` (stereo unspecified), the cytotoxicity at 10 µM was -146%.
Under `NS(=O)(=O)c1ccc(F)c(C(=O)NCCSc2ccccn2)c1` stands -9.11%; under `COc1cccc(CN2C[C@H]3CC[C@H]2C3)c1OCCN1CCOCC1`, 0.101%.
In the case of `CC(=O)Nc1ccsc1C(=O)Nc1cnc2n1CCCC2` it was -4.58%; in that of `Cc1cc(NCCc2c[nH]cn2)nc(-c2cccnc2)n1`, 2.49%.
Under `Cc1nc(-c2ccccc2)c(C(=O)N2CCC3(CC(=O)NC3=O)C2)s1` (stereo unspecified) stands -3.89%; under `Cc1cc(C)c2c(N3CCN(C(=O)N4CCOCC4)CC3)ncnc2n1`, -8.29%.
Regarding `CC(C)c1cc(-c2cnn(C)c2C2CC2)c(C#N)c(N)n1`, the cytotoxicity at 10 µM was found to be 28.5%.
On to `CN1CCN(C(=O)c2ccnc(N3CCOC(C(F)(F)F)C3)c2)CC1` (stereo unspecified), for which the cytotoxicity at 10 µM was -11.4%.
Turning to `CCc1ccc(CN2CCNC(C(=O)N3CCN(C)CC3)C2)nc1` (stereo unspecified), the cytotoxicity at 10 µM was 7.68%.
On to `Cc1cccc2[nH]c(C3CCN(C(=O)c4c[nH]c(=O)[nH]c4=O)CC3)nc12`, for which the cytotoxicity at 10 µM was 8.59%.
In the case of `CCC(=O)N1CCCC(Cn2cc(-c3ccc(F)cc3)nn2)C1` (stereo unspecified) it was 2.89%; in that of `COc1cccc(OCC(=O)N2CCC3(CC2)[C@H](O)C[C@@H]3OC)c1`, 0.866%.
Under `CC(C)N1CCCC(C(=O)NC(C)(C)c2nnc(N)s2)C1` (stereo unspecified) stands -2.4%; under `CS(=O)(=O)N1CCC(Oc2ccc(C(=O)NC3CCCC3)cc2Cl)CC1`, -1.02%.
Turning to `CC(=O)N[C@@H]1CN(Cc2ccc(F)cc2F)C[C@H]1c1ccc(C)o1`, the cytotoxicity at 10 µM was 6.39%.
On to `CC(=O)N1C[C@H](NS(=O)(=O)c2cccc(Cl)c2)[C@@H](C(C)C)C1`, for which the cytotoxicity at 10 µM was 7.82%.
In the case of `Cn1ccnc1C(=O)N1CCCC1c1ccc(C(=O)N2CCOCC2)s1` (stereo unspecified) it was -155%; in that of `Cn1c(Cn2cccn2)nnc1C1CCCN(c2ccncc2F)C1` (stereo unspecified), -0.773%; in that of `CCc1nc(C2CCCN2CC(=O)Nc2cc(C)no2)no1` (stereo unspecified), -1.68%.
On to `CCN1N=C(C(=O)N2CCCC(c3nc(C)c(C)s3)C2)CCC1=O` (stereo unspecified), for which the cytotoxicity at 10 µM is 1.84%.
In the case of `Cn1ccnc1COc1ccc(CN2CCC(C(N)=O)CC2)cc1` it was -4.47%.
Under `Cc1nc(C)n(CC2CN(c3ncccc3C#N)CCO2)n1` (stereo unspecified) stands -10.1%.
Turning to `CNC(=O)NC(=O)C(C)N(C)CCCc1cc(-c2ccccc2)no1` (stereo unspecified), the cytotoxicity at 10 µM is -11.6%.
Turning to `CC(=O)NCCNC(=O)c1sc(-c2ccc(Cl)cc2)nc1C`, the cytotoxicity at 10 µM was -7.6%.
Under `Cc1ccc(N2CCCN(C(=O)CCC3CCCO3)CC2)nn1` (stereo unspecified) stands -16.3%; under `Cc1nc(C)n(CC2CCCN(Cc3cccnc3)C2)n1` (stereo unspecified), -18.7%.
In the case of `c1cc(-c2noc(CN3CCn4c(nnc4C4CC4)C3)n2)cs1` it was -7.07%; in that of `Cc1cccc(CNC(=O)N(CCCO)C2CCc3ccccc32)n1` (stereo unspecified), -10.5%.
In the case of `CCOCC(O)CN1CCN(C(=O)C2CCC2)CC1` (stereo unspecified) it was -11.8%.
`O=C(Cc1c[nH]c2ccccc12)N1CCC(Nc2ccccc2)CC1`: the cytotoxicity at 10 µM was -12.9%.
In the case of `Cc1nc(C2CCCN2C(=O)Cn2cncn2)no1` (stereo unspecified) it was -2.51%; in that of `Cc1cnn(CC2CCCCN2C(=O)c2cnc3n[nH]c(C)c3c2)c1` (stereo unspecified), -26.2%.
Regarding `CCc1nc(CN2CCCN(C(=O)C3CCC3)CC2)cs1`, the cytotoxicity at 10 µM came out at 5.41%.
Consider `CC(C)(C)c1nnc(CN2CCn3c(nnc3C3CC3)C2)o1`, for which the cytotoxicity at 10 µM is 4.45%.
As to `O=C(Nc1cnccn1)[C@H]1COC[C@H]2CN(C3CCCC3)C[C@H]21`, the cytotoxicity at 10 µM is -20.4%.
In the case of `Cc1occc1C(=O)NCC1OCCc2cn(C)nc21` (stereo unspecified) it was 4.33%; in that of `O=C(Cc1ccsc1)N1CCCC2(COCCN(CC3CC3)C2)C1` (stereo unspecified), -127%; in that of `COc1ccc(C(=O)N2CC[C@@H]3[C@H](CC2)N(C)CCS3(=O)=O)cc1`, -117%.
In the case of `CN(C)C(=O)NCc1cc2n(n1)CCCN(CC1[C@H]3CNC[C@@H]13)C2` (stereo partly specified) it was -5.77%; in that of `C=c1occc1=C1NN=C2SC(C#N)C(N)=NN21` (stereo unspecified), 0.331%; in that of `Cc1oc(C(C)C)cc1C(=O)N1C[C@@H]2CC[C@H]1CN(C(=O)N(C)C)C2`, -119%.

The values are drawn from ChEMBL document CHEMBL4513216, “Probing the Open Global Health Chemical Diversity Library for Multistage-Active Starting Points for Next-Generation Antimalarials” (ACS Infect Dis, 2020).
